Source: ChEMBL document CHEMBL5344476, “Development of Hsp90 C-terminal inhibitors with noviomimetics that manifest anti-proliferative activities” (RSC Med Chem, 2024)
The source made the active and inactive calls. The calls are words filed in the database; no cut-off is given here.

Assays:
PC-3 = assay: Antiproliferative activity against human PC-3 cells assessed as inhibition of cell growth incubated for 72 hrs by MTS assay; format: functional, cell-based; details: PC-3, 72 h
In short: (§1)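 Cells were grown at 37°C under 5% CO₂: PC3 in RPMI-1640, MDA-MB-231 in DMEM, and SKBr3 in McCoy's. They were seeded at 2000 cells/well and left for 24 h, then exposed for 72 h to varying concentrations or vehicle (0.5% DMSO final). Viability was read by MTS/PES absorbance at 490 nm relative to control. IC50 came from concentration-response curves; values are means ± SD of two independent experiments.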

MDA-MB-231 = assay: Antiproliferative activity against human MDA-MB-231 cells assessed as inhibition of cell growth incubated for 72 hrs by MTS assay; format: functional, cell-based; details: MDA-MB-231, 72 h; in short: as §1
SK-BR-3 [1] = assay: Antiproliferative activity against human SK-BR-3 cells assessed as inhibition of cell growth incubated for 72 hrs by MTS assay; format: functional, cell-based; details: SK-BR-3, 72 h; in short: as §1
[2] = molecular target: T1, Heat shock protein HSP90 (Homo sapiens) (UniProt P07900+P08238); assay: Inhibition of C-terminal HSP90 in human SK-BR-3 cells assessed as reduction in HSR induction with constant Hsp70 level at 0.1 to 10 uM incubated for 24 hrs by Western blot analysis; format: cell-based; details: dose 0.1-10 µM
In short: (§2)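 SKBr3 cells were seeded at 700,000/well and grown to ~80% confluency. They were treated for 24 h with compound or vehicle (1% DMSO), then lysed in Triton/SDS buffer with protease and phosphatase inhibitors. Protein (20 ug, BCA-normalized) was run on 10% SDS-PAGE and transferred to PVDF. Blots were probed overnight at 4°C with 1:1000 anti-HER2, Hsp70, Hsp90, Akt, CDK6 or β-actin, then detected by HRP secondary and ECL.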

SK-BR-3 [3] = assay: Effect on HSP90 independent beta-actin protein level in human SK-BR-3 cells at 0.1 to 10 uM incubated for 24 hrs by Western blot analysis; format: functional, cell-based; details: dose 0.1-10 µM; in short: as §2
[4] = molecular target: T1, Heat shock protein HSP90 (Homo sapiens); assay: Inhibition of C-terminal HSP90 in human SK-BR-3 cells at 0.1 to 10 uM incubated for 24 hrs by Western blot analysis; details: dose 0.1-10 µM
[5] = molecular target: T1, Heat shock protein HSP90 (Homo sapiens); assay: Inhibition of C-terminal HSP90 in human SK-BR-3 cells assessed as HER-2 degradation incubated for 24 hrs by Western blot analysis; format: cell-based; details: dose 0.1-10 µM; in short: as §2
SK-BR-3 [6] = assay: Antiproliferative activity against human SK-BR-3 cells; format: functional, cell-based
In short: as §1, with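 “They” for “Cells were grown at 37°C under 5% CO₂: PC3 in RPMI-1640, MDA-MB-231 in DMEM, and SKBr3 in McCoy's. They”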

Compound | IC50 (PC-3) [µM] | IC50 (MDA-MB-231) [µM] | IC50 (SK-BR-3 [1]) [µM] | inhibition [2] | Activity (SK-BR-3 [3]) | inhibition [4] | inhibition [5] | IC50 (SK-BR-3 [6]) [µM]
COc1cccc(-c2cc(C(=O)NCCc3ccc(OC4CCC(C(F)(F)Oc5ccccc5)CC4)cc3-c3cccc(F)c3)ccc2OC)c1 (stereo unspecified) | > 50 | > 50 | > 50 |  |  |  |  | 
CC(C)=CCc1cc(C(=O)NCCc2ccc(OC3CCC(Cc4ccccc4)CC3)cc2-c2cccc(F)c2)ccc1O (stereo unspecified) | > 50 | > 50 | > 50 |  |  |  |  | 
COc1cccc(-c2cc(C(=O)NCCc3ccc(OCCCB4OC(C)(C)C(C)(C)O4)cc3-c3cccc(F)c3)ccc2OC)c1 | 8.07 | 35.1 | 15.3 |  |  |  |  | 
COc1cccc(-c2cc(C(=O)NCCc3ccc(OC4CCC(C(=O)Nc5ccccc5)CC4)cc3-c3cccc(F)c3)ccc2OC)c1 (stereo unspecified) | > 50 | > 50 | > 50 |  |  |  |  | 
COc1cccc(-c2cc(C(=O)NCCc3ccc(OC4CCNCC4)cc3-c3cccc(F)c3)ccc2OC)c1 | 3.08 | 3.29 | 0.9 | Active | inactive | Active | Dose-Dependent Effect | 
CCCC1CCC(Oc2ccc(CCNC(=O)c3ccc(OC)c(-c4cccc(OC)c4)c3)c(-c3cccc(F)c3)c2)CC1 (stereo unspecified) | > 50 | > 50 | > 50 |  |  |  |  | 
COc1cccc(-c2cc(C(=O)NCCc3ccc(OC4CCC(CSc5ccccc5)CC4)cc3-c3cccc(F)c3)ccc2OC)c1 (stereo unspecified) | > 50 | > 50 | > 50 |  |  |  |  | 
CNC(=O)C1CCC(Oc2ccc(CCNC(=O)c3ccc(OC)c(-c4cccc(OC)c4)c3)c(-c3cccc(F)c3)c2)CC1 (stereo unspecified) | > 50 | > 50 | > 50 |  |  |  |  | 
CC(C)=CCc1cc(C(=O)NCCc2ccc(OC3CCC(CCc4ccccc4)CC3)cc2-c2cccc(F)c2)ccc1O (stereo unspecified) | > 50 | > 50 | > 50 |  |  |  |  | 
COc1cccc(-c2cc(C(=O)NCCc3ccc(OCCCB(O)O)cc3-c3cccc(F)c3)ccc2OC)c1 | 13.3 | 36.6 | 21.6 |  |  |  |  | 
COc1cccc(-c2cc(C(=O)NCCc3ccc(OC4CCN(C)CC4)cc3-c3cccc(F)c3)ccc2OC)c1 | 6.6 | 4.87 | 3.46 |  |  |  |  | 
COc1cccc(-c2cc(C(=O)NCCc3ccc(OC4CCN(C(C)C)CC4)cc3-c3cccc(F)c3)ccc2OC)c1 | 13.6 | 9.35 | 6.61 |  |  |  |  | 
COc1cccc(-c2cc(C(=O)NCCc3ccc(OC4CCC(Cc5ccccc5)CC4)cc3-c3cccc(F)c3)ccc2OC)c1 (stereo unspecified) | > 50 | > 50 | > 50 |  |  |  |  | 
COc1cccc(-c2cc(C(=O)NCCc3ccc(OC4CCN(Cc5ccccc5)CC4)cc3-c3cccc(F)c3)ccc2OC)c1 | > 50 | > 50 | > 50 |  |  |  |  | 
COc1cccc(-c2cc(C(=O)NCCc3ccc(OC4CCOCC4)cc3-c3cccc(F)c3)ccc2OC)c1 | > 50 | > 50 | > 50 |  |  |  |  | 
CC(=O)NCCc1ccc(OC2CCC(OCc3ccccc3)CC2)cc1-c1cccc(F)c1 (stereo unspecified) |  |  |  |  |  |  |  | > 50
CCN1CCC(Oc2ccc(CCNC(=O)c3ccc(OC)c(-c4cccc(OC)c4)c3)c(-c3cccc(F)c3)c2)CC1 | 13.5 | 8.46 | 6.6 |  |  |  |  | 
COc1cccc(-c2cc(C(=O)NCCc3ccc(OC4CCC(SCc5ccccc5)CC4)cc3-c3cccc(F)c3)ccc2OC)c1 (stereo unspecified) | > 50 | > 50 | > 50 |  |  |  |  | 
CCCN1CCC(Oc2ccc(CCNC(=O)c3ccc(OC)c(-c4cccc(OC)c4)c3)c(-c3cccc(F)c3)c2)CC1 | 11 | 6.37 | 0.56 |  |  |  |  | 
COc1cccc(-c2cc(C(=O)NCCc3ccc(OC4CCC(COc5ccccc5)CC4)cc3-c3cccc(F)c3)ccc2OC)c1 (stereo unspecified) | > 50 | > 50 | > 50 |  |  |  |  | 
COc1cccc(-c2cc(C(=O)NCCc3ccc(OC4CCC(CCc5ccccc5)CC4)cc3-c3cccc(F)c3)ccc2OC)c1 (stereo unspecified) | > 50 | > 50 | > 50 |  |  |  |  | 
C=CCN1CCC(Oc2ccc(CCNC(=O)c3ccc(OC)c(-c4cccc(OC)c4)c3)c(-c3cccc(F)c3)c2)CC1 | 12.7 | 7.35 | 6.43 |  |  |  |  | 
COC(=O)C1CCC(Oc2ccc(CCNC(=O)c3ccc(OC)c(-c4cccc(OC)c4)c3)c(-c3cccc(F)c3)c2)CC1 (stereo unspecified) | > 50 | > 50 | > 50 |  |  |  |  | 
CC(C)=CCc1cc(C(=O)NCCc2ccc(OC3CCC(SCc4ccccc4)CC3)cc2-c2cccc(F)c2)ccc1O (stereo unspecified) | > 50 | > 50 | > 50 |  |  |  |  | 
COc1cccc(-c2cc(C(=O)NCCc3ccc(OC4CCC(CNc5ccccc5)CC4)cc3-c3cccc(F)c3)ccc2OC)c1 (stereo unspecified) | > 50 | > 50 | > 50 |  |  |  |  | 
COc1cccc(-c2cc(C(=O)NCCc3ccc(OC4CCCCC4)cc3-c3cccc(F)c3)ccc2OC)c1 | > 50 | > 50 | > 50 |  |  |  |  | 
COc1cccc(-c2cc(C(=O)NCCc3ccc(OC4CCC(OCc5ccccc5)CC4)cc3-c3cccc(F)c3)ccc2OC)c1 (stereo unspecified) | > 50 | > 50 | > 50 |  |  |  |  | 
COc1cccc(-c2cc(C(=O)NCCc3ccc(OC4CCC(C(=O)Oc5ccccc5)CC4)cc3-c3cccc(F)c3)ccc2OC)c1 (stereo unspecified) | > 50 | > 50 | > 50 |  |  |  |  | 
